Experiments:
Rattus norvegicus = test: Effect on gastrointestinal motility in fasted Sprague-Dawley rat assessed as distance of charcoal moved from stomach to cecum at 3 mg/kg, po (RVb= 42.1+/-1.8 %)
[1] = Half life in Beagle dog at 1 mg/kg, po by cassette dosing; format: ADME, organism-based, Canis lupus familiaris; set-up: dose 1 mg/kg, route oral; settings: in vivo
[2] = AUC in Beagle dog at 1 mg/kg, po by cassette dosing; format: ADME, organism-based, Canis lupus familiaris; set-up: dose 1 mg/kg, route oral; settings: plasma
[3] = Cmax in Beagle dog at 1 mg/kg, po by cassette dosing; format: ADME, organism-based, Canis lupus familiaris; set-up: dose 1 mg/kg, route oral; settings: in vivo
[4] = biological target: T1, Corticotropin-releasing factor receptor 1 (Rattus norvegicus, UniProt P35353); test: Displacement of [125I]Tyro-rat/human CRF from CRF1 receptor in rat cortical membrane by gamma counting; format: cell membranes
T1 sequence (P35353 whole entry): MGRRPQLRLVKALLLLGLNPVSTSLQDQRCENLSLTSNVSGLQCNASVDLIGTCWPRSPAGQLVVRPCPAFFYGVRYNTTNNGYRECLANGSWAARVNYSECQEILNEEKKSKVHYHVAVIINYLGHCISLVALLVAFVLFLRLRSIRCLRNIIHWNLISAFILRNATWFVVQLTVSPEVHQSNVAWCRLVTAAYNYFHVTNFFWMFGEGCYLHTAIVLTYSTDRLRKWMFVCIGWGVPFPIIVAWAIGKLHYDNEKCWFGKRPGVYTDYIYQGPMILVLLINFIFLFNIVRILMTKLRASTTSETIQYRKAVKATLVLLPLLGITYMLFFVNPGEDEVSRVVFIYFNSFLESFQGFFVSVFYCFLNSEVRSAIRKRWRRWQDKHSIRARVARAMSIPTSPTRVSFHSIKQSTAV
How it was run: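 Binding to CRF receptors in rat cortical homogenate.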

SMILES	IC50 [4] [nM]	also measured
CN1[C@@H]2CC[C@H]1C[C@@H](OC(=O)C(CO)c1ccccc1)C2 (mixture of isomers) [ATROPINE]	–	Activity (Rattus norvegicus): 27.5%
COCCN(CCOC)c1nc(C)nc2c(-c3ccc(OC)nc3C)c(C)nn12	8.5	half-life [1]: 10.3 h; AUC [2]: 1.47 µM·h; Cmax [3]: 275 nM
CCCCC(C)Nc1nc(C)nc2c(-c3ccc(OC)nc3C)c(C)nn12 (stereo not given)	5.1	–
CCCN(CCC)c1nc(C)nc2c(-c3c(C)cc(N(C)C)nc3C)c(C)nn12	14.9	–
CCN(C)c1nc(C)nc2c(-c3ccc(OC)nc3C)c(C)nn12	81.6	–
CCC(CC)Nc1nc(C)nc2c(-c3ccc(OC)nc3C)c(C)nn12	3.1	–
CCC(CC)Nc1nc(C)nc2c(-c3cnc(N(C)C)cc3C)c(C)nn12	24.8	–
CCCN(CCC)c1nc(C)nc2c(-c3ccc(OC)nc3C)c(C)nn12	5.7	–
CCN(CC)c1nc(C)nc2c(-c3ccc(OC)nc3C)c(C)nn12	12	–
CCN(CC)c1nc(C)nc2c(-c3c(C)cc(N(C)C)nc3C)c(C)nn12	58	–
COCCN(CCOC)c1nc(C)nc2c(-c3c(C)cc(N(C)C)nc3C)c(C)nn12	133	–
CCCN(CC1CC1)c1nc(C)nc2c(-c3ccc(OC)nc3C)c(C)nn12	1.6	–
CCCCN(CCC)c1nc(C)nc2c(-c3ccc(OC)nc3C)c(C)nn12	2.4	–
CCCN(C)c1nc(C)nc2c(-c3ccc(OC)nc3C)c(C)nn12	17.6	–
COCCNc1nc(C)nc2c(-c3c(C)cc(N(C)C)nc3C)c(C)nn12	> 10000	–
COCCN(CCOC)c1nc(C)nc2c(-c3cnc(OC)cc3C)c(C)nn12	23.8	–
CCCCN(C)c1nc(C)nc2c(-c3ccc(OC)nc3C)c(C)nn12	8.1	–
